# According to ChEMBL document CHEMBL1132205, “Desazadesmethyldesferrithiocin analogues as orally effective iron chelators” (J Med Chem, 1999):
# Tests used:
# Rattus norvegicus [1] = assay: Efficiency of the chelator [(net iron excretion ) / (total iron binding capacity of chelator)] to induce iron clearance in rat at a peroral dose of 150 umol/kg.; format: functional
# Method in brief: (§1)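 Male Sprague–Dawley rats (~400 g) had bile-duct cannulation under ip pentobarbital. Chelator in 40% Cremophor RH-40/water was given at 150 µmol/kg, po or sc. Bile was collected at 3-h intervals for 24 h and urine every 24 h; iron was measured in both. Net iron = treated minus control excretion, divided by the theoretical 2:1 ligand–iron binding capacity, as a percent.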
# Rattus norvegicus [2] = assay: Efficiency of the chelator [(net iron excretion ) / (total iron binding capacity of chelator)] to induce iron clearance in rat at a subcutaneous dose of 150 uMol/kg.; format: functional; method in brief: as §1
# Monkey [3] = assay: Efficiency of the chelator [(net iron excretion ) / (total iron binding capacity of chelator)] to induce iron clearance in monkey at a peroral dose of 75 umol/kg.
# Monkey [4] = assay: Efficiency of the chelator [(net iron excretion ) / (total iron binding capacity of chelator)] to induce iron clearance in monkey at a peroral dose of 150 uMol/kg.; format: functional, Cercopithecidae
# Method in brief: (§2)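 Capuchin (Cebus apella) monkeys were iron-loaded with 2–3 iron dextran iv infusions to about 500 mg Fe/kg, then rested at least 60 days. Chelator was given po in 40% Cremophor RH-40/water. Feces and urine were collected every 24 h, from 4 days pre-dose to 5 days post-dose, and iron was measured by flame AAS. Efficiency = (2-day post-dose iron − mean 4-day baseline) / theoretical output for a 2:1 ligand–iron complex, as a percent.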
# [5] = Octanol-water apparent distribution coefficient measured in TRIS buffer at a pH 7.4.; format: physicochemical
# Method in brief: (§3)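 Shake-flask octanol/50 mM TRIS buffer pH 7.4 at 24 °C, with 3–5 min mixing and 1–24 h settling. Phase concentrations were read by UV spectrometry. Values are distribution coefficients uncorrected for partial ionization of the acids.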
# Monkey [6] = assay: Efficiency of the chelator [(net iron excretion ) / (total iron binding capacity of chelator)] to induce iron clearance in monkey at a peroral dose of 300 uMol/kg.; format: functional, Cercopithecidae; method in brief: as §2
# [7] = log P value measured in TRIS buffer at a pH 7.4.; format: physicochemical; method in brief: as §3
# Rattus norvegicus [8] = assay: Chronic toxicity in 5 rats administered by gavage at a dose of 384 [uMol/kg/day] X 10 days, measured as number of deaths. Activity value is 5/5.; format: organism-based; conditions: in vivo, po, 240 h
# Rattus norvegicus [9] = assay: Efficiency of the chelator [(net iron excretion ) / (total iron binding capacity of chelator)] to induce iron clearance in rat at a peroral dose of 150 uMol/kg.; format: functional; method in brief: as §1
# Rattus norvegicus [10] = assay: Chronic toxicity in rats administered by gavage at a dose of 384 [uMol/kg/day] X 10 days, measured as number of deaths. Activity value is 0/5 (All histopathologies normal; well tolerated for 10-day test period); format: organism-based; conditions: in vivo, po, 240 h
# Rattus norvegicus [11] = assay: Chronic toxicity in 5 rats administered by gavage at a dose of 384 [uMol/kg/day] X 10 days, measured as number of deaths. Activity value is 0/5 (All histopathologies normal; well tolerated for 10-day test period); format: organism-based; conditions: in vivo, po, 240 h
# Rattus norvegicus [12] = assay: Chronic toxicity in 5 rats administered by gavage at a dose of 384 [uMol/kg/day] X 10 days, measured as number of deaths. Activity value is 5/5; format: organism-based; conditions: in vivo, po, 240 h
structure (smiles),measurement,setting,value
O=C(O)C[C@H]1CSC(c2ccccc2O)=N1,Efficiency,Rattus norvegicus [1],<0.5%
O=C(O)[C@H]1CSC(Cc2ccccc2O)=N1,Efficiency,Rattus norvegicus [2],<0.5%
same,Efficiency,Rattus norvegicus [1],<0.5%
O=C(O)C1CN=C(c2ccccc2O)N1 (centres undefined),Efficiency,Rattus norvegicus [2],<0.5%
same,Efficiency,Rattus norvegicus [1],<0.5%
O=C(O)[C@@H]1CSC(c2nc3ccccc3cc2O)=N1,Efficiency,Monkey [3],<0.5%
same,Efficiency,Rattus norvegicus [1],12.3%
O=C(O)[C@H]1CSC(c2nc3ccccc3cc2O)=N1,Efficiency,Monkey [4],3.5%
same,Efficiency,Rattus norvegicus [1],5.9%
O=C(O)[C@H]1CSC(c2ccccc2O)=N1,K app,[5],0.12
same,Efficiency,Monkey [6],12.4%
same,logD,[7],-0.93
same,No. of deaths,Rattus norvegicus [8],Number of deaths 5/5
same,Efficiency,Rattus norvegicus [1],1.4%
O=C(O)[C@H]1CSC(c2cccc(O)c2O)=N1,Efficiency,Rattus norvegicus [2],<0.5%
same,Efficiency,Rattus norvegicus [9],<0.5%
COc1cccc(C2=N[C@@H](C(=O)O)CS2)c1O,Efficiency,Rattus norvegicus [2],0.5%
same,Efficiency,Rattus norvegicus [1],0.9%
O=C(O)[C@H]1CSC(c2ccc(O)cc2O)=N1,K app,[5],0.063
same,Efficiency,Monkey [4],4.2%
same,logD,[7],-1.2
same,No. of deaths,Rattus norvegicus [10],well tolerated for 10-day test period
same,Efficiency,Rattus norvegicus [9],2.4%
O=C(O)CC[C@H]1CSC(c2ccccc2O)=N1,Efficiency,Rattus norvegicus [1],<0.5%
Cc1ccc(O)c(C2=NC(C(=O)O)CC2)c1.Cl (centres undefined),Efficiency,Rattus norvegicus [2],<0.5%
same,Efficiency,Rattus norvegicus [1],<0.5%
O=C(O)[C@H]1CSC(c2ncccc2O)=N1,K app,[5],0.013
same,Efficiency,Monkey [6],8%
same,Efficiency,Monkey [4],4.8%
same,logD,[7],-1.87
same,No. of deaths,Rattus norvegicus [11],well tolerated for 10-day test period
same,Efficiency,Rattus norvegicus [1],2.4%
C[C@]1(C(=O)O)CSC(c2ncccc2O)=N1 [DESFERRITHIOCIN],K app,[5],0.017
same,No. of deaths,Rattus norvegicus [12],Number of deaths 5/5
same,Efficiency,Monkey [4],16.1%
same,logD,[7],-1.77
same,Efficiency,Rattus norvegicus [1],5.5%
O=C(O)c1ccc(C2=N[C@@H](C(=O)O)CS2)c(O)c1,Efficiency,Rattus norvegicus [2],<0.5%
same,Efficiency,Rattus norvegicus [1],<0.5%
